Data set [1] concerns the target T1, RAC-alpha serine/threonine-protein kinase (Homo sapiens, UniProt P31749). Description: Inhibition of PKB at 50 uM by radioactive kinase assay relative to control. The method in brief:
(§1)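 PKB/Akt enzyme HisAPHPKBEEEFlag, partly purified in one step on Ni-NTA agarose. The radioactive kinase reaction contains 50 mM Hepes pH 7.4, 0.1 mM EGTA, 0.1% 2-mercaptoethanol, 10 mM magnesium acetate, 3 uM RPRTSSF peptide substrate, 10 uM [γ32P]ATP and 0.005 units enzyme. Inhibition is given as percent reduction of activity against a no-inhibitor control. IC50 values, with 95% confidence ranges, come from curve fitting.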

In data set [2] the target is T1, RAC-alpha serine/threonine-protein kinase. The experiment in a line: Inhibition of PKB at 5 uM by radioactive kinase assay relative to control. The method in brief:
as §1

For data set [3] the target is unchanged. The experiment in a line: Inhibition of PKB at 100 uM by radioactive kinase assay relative to control. In outline:
as §1

The target is the same in data set [4]. The experiment in a line: Inhibition of PKB at 20 uM by radioactive kinase assay relative to control. In outline: as §1
Data set [5] in a line: Stability in presence of trypsin and chymotrypsin assessed as peptide degradation at 1 mM after 30 mins by HPLC. Type of data set: ADME. The following applies: read-out: Activity. In outline:
(§2)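 Peptide at 1 mM in 200 mM NH4HCO3, pH 8, is mixed with porcine pancreatic trypsin plus chymotrypsin (2.5 mg/ml solution) and incubated at 37 °C. Samples are taken every 30 min and quenched with 2% TFA/30% acetonitrile in water. Degradation is followed by HPLC and MALDI-TOF MS.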

The nature of data set [6]: Stability in presence of trypsin and chymotrypsin assessed as peptide degradation at 1 mM after 2 hrs by HPLC. The following applies: isolated protein, 1000 µM. Type of data set: ADME. In outline: as §2
Data set [7] has as its target T1, RAC-alpha serine/threonine-protein kinase. The experiment in a line: Inhibition of PKB by radioactive kinase assay. In outline:
as §1

Data set [8] can be described thus: Stability in presence of trypsin and chymotrypsin assessed as peptide degradation at 1 mM within 90 mins by HPLC. The following applies: isolated protein, 1.5 h, 1000 µM. Type of data set: ADME. In outline:
as §2

A short description of data set [9]: Stability in presence of trypsin and chymotrypsin assessed as peptide degradation at 1 mM within 30 mins by HPLC. Type of data set: ADME. The following applies: isolated protein, 0.5 h, 1000 µM. The method in brief: as §2

SMILES strings stand for the structures. Peptide text beside a SMILES is read from it.

Five molecules from ChEMBL document CHEMBL1156226, “Synthesis and structure-activity relationship studies of peptidomimetic PKB/Akt inhibitors: the significance of backbone interactions” (Bioorg Med Chem, 2010) can be followed below.

By inhibition is commonly meant the change of the read-out against control, counted positive when it falls. Broadly, the IC50 is the concentration at which inhibition is half-maximal.

T1 sequence (P31749 whole entry): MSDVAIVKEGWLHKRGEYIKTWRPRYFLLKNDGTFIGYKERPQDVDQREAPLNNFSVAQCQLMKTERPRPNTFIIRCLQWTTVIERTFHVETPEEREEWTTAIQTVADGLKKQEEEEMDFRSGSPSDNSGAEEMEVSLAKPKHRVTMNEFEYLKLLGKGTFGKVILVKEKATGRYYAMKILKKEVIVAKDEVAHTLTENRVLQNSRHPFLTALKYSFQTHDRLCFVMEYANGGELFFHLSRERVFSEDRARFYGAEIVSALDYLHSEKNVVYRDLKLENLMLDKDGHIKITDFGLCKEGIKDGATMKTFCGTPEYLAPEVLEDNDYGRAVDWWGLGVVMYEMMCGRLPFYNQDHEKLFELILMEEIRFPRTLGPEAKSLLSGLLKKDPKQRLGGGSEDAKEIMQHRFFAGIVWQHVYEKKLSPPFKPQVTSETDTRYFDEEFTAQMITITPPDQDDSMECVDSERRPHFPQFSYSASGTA

As to `CCC[C@H](NC(=O)[C@H](CCCNC(=N)N)NC(=O)[C@@H]1CCCN1C(=O)[C@@H](N)CCCNC(=N)N)C(=O)N[C@@H](Cc1ccc(O)cc1)C(=O)N[C@H](CS)C(=O)N[C@@H](CCC(C)C)C(N)=O`, the inhibition in data set [1] and in [2] was 95% throughout.
In the case of `CCC[C@H](NC(=O)[C@H](CCCNC(=N)N)NC(=O)[C@@H]1CCCN1C(=O)[C@@H](N)CCCNC(=N)N)C(=O)N[C@@H](Cc1ccc(O)cc1)C(=O)N[C@@H](CN)C(=O)N[C@@H](CCC(C)C)C(N)=O` (HELM PEPTIDE1{R.P.R.[Nva].Y.[NC[C@H](N[*:1])C(=O)[*:2]].[CC(C)CC[C@H](N[*:1])C(=O)[*:2]].[am]}$$$$V2.0), the inhibition in [1] is 99%; in [3] it was 99%; in data set [4], 96%; in data set [2] it was 87%. In data set [5], the metabolised at 0.5 h, 1000 µM turned out to be 40%. The Stability result in data set [6] was “Unstable”. The IC50 in [7] was determined as 0.94 µM.
With `CCC[C@H](NC(=O)[C@H](CCCNC(=N)N)NC(=O)[C@H](C)N(C)C(=O)[C@@H](N)CCCNC(=N)N)C(=O)N[C@@H](Cc1ccc(O)cc1)C(=O)N[C@@H](CN)C(=O)N[C@@H](CCC(C)C)C(N)=O` (HELM PEPTIDE1{R.[meA].R.[Nva].Y.[NC[C@H](N[*:1])C(=O)[*:2]].[CC(C)CC[C@H](N[*:1])C(=O)[*:2]].[am]}$$$$V2.0), the Stability result in data set [8] and in [9] was “Unstable” throughout. Besides, the inhibition was 95% in data set [3] and 77% in data set [2]. The IC50 in data set [7] is 2.03 µM.
Consider `CCC[C@H](NC(=O)[C@H](CCCN=C(N)N)NC(=O)[C@@H]1CCCN1C(=O)[C@H](CCCN=C(N)N)NC(=O)[C@H](CCCN=C(N)N)NC(C)=O)C(=O)N[C@@H](Cc1ccc(O)cc1)C(=O)N[C@@H](CN)C(=O)N[C@@H](CCC(C)C)C(N)=O` (HELM PEPTIDE1{[ac].R.R.P.R.[Nva].Y.[NC[C@H](N[*:1])C(=O)[*:2]].[CC(C)CC[C@H](N[*:1])C(=O)[*:2]].[am]}$$$$V2.0), for which, in data set [7], the IC50 turned out to be 1.17 µM.
Turning to `CCC[C@H](NC(=O)[C@H](CCCNC(=N)N)NC(=O)[C@@H]1CCCN1C(=O)[C@H](CCCNC(=N)N)NC)C(=O)N[C@@H](Cc1ccc(O)cc1)C(=O)N[C@@H](CN)C(=O)N[C@@H](CCC(C)C)C(N)=O` (HELM PEPTIDE1{[meR].P.R.[Nva].Y.[NC[C@H](N[*:1])C(=O)[*:2]].[CC(C)CC[C@H](N[*:1])C(=O)[*:2]].[am]}$$$$V2.0), the inhibition worked out at 97% in data set [3] and 85% in data set [2]. The IC50 in data set [7] was 0.92 µM.
